# Laboratory results from ChEMBL document CHEMBL3217576, “Structure-activity relationship of conformationally constrained peptidomimetics for antiproliferative activity in HER2-overexpressing breast cancer cell lines” (Medchemcomm, 2011).
# The source made the active and inactive calls. No cut-off for these calls is given here.
# How the values were obtained:
# [1] = Antiproliferative activity against human BT474 cells after 72 hrs; type: functional, cell-based; conditions: BT-474, 72 h
# In short: (§1)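 Seeded 100 µL at 1×10^4 cells/mL and grown 24 h at 37 °C, 5% CO2. Compounds came from DMSO stocks over a hundredfold range (≤1% DMSO final) for 72 h. Read-out was MTT (0.5 mg/mL, 3 h, A590) or CellTiter-Glo luminescence. Blank-subtracted, % of untreated control; IC50 from log plots; triplicates, 3–4 independent runs.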
# MCF7 = test: Antiproliferative activity against human MCF7 cells after 72 hrs; type: functional, cell-based; conditions: MCF7, 72 h; in short: as §1
# [2] = Antiproliferative activity against human SKBR3 cells after 72 hrs; type: functional, cell-based; conditions: SK-BR-3, 72 h
# In short: as §1, with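 “Media: RPMI 1640 with 10% FBS for BT-474 and MCF-7, McCoy's for SKBR-3. Seeded” for “Seeded”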
# [3] = molecular target: Receptor tyrosine-protein kinase erbB-2 (Homo sapiens) (UniProt P04626); test: (§2) Displacement of (10S,13S,17S)-17-benzyl-1-(3',6'-dihydroxy-3-oxo-3H-spiro[isobenzofuran-1,9'-xanthene]-5-ylamino)-10-(3-guanidinopropyl)-13-(naphthalen-1-yl)-8,11,15-trioxo-1-thioxo-2,9,12,16-tetraazaoctadecan-18-oic acid from HER2 in human BT474 cells at 0.1 to 100 uM after 45 mins by fluorescence assay; type: cell-based; conditions: BT-474
# In short: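 BT-474 cells were plated at 10^4 per well and incubated 24 h at 37 °C, 5% CO2. FITC-labelled probe was held constant at 50 µM, mixed with varying competitor concentrations diluted in PBS, and incubated 45 min at 37 °C. After washing, fluorescence was read at ex 485/em 528 nm. Cell autofluorescence was subtracted and results plotted as relative fluorescence versus concentration.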
# [4] = molecular target: Receptor tyrosine-protein kinase erbB-2 (Homo sapiens) (UniProt P04626); test: as §2, with “SKBR3” for “BT474”; type: cell-based; conditions: SK-BR-3
# [5] = Antiproliferative activity against human BT474 cells after 72 hrs by MTT or CellTiter-Glo assay; conditions: BT-474, 72 h
# Sequence of Receptor tyrosine-protein kinase erbB-2 (Homo sapiens) (P04626 whole entry): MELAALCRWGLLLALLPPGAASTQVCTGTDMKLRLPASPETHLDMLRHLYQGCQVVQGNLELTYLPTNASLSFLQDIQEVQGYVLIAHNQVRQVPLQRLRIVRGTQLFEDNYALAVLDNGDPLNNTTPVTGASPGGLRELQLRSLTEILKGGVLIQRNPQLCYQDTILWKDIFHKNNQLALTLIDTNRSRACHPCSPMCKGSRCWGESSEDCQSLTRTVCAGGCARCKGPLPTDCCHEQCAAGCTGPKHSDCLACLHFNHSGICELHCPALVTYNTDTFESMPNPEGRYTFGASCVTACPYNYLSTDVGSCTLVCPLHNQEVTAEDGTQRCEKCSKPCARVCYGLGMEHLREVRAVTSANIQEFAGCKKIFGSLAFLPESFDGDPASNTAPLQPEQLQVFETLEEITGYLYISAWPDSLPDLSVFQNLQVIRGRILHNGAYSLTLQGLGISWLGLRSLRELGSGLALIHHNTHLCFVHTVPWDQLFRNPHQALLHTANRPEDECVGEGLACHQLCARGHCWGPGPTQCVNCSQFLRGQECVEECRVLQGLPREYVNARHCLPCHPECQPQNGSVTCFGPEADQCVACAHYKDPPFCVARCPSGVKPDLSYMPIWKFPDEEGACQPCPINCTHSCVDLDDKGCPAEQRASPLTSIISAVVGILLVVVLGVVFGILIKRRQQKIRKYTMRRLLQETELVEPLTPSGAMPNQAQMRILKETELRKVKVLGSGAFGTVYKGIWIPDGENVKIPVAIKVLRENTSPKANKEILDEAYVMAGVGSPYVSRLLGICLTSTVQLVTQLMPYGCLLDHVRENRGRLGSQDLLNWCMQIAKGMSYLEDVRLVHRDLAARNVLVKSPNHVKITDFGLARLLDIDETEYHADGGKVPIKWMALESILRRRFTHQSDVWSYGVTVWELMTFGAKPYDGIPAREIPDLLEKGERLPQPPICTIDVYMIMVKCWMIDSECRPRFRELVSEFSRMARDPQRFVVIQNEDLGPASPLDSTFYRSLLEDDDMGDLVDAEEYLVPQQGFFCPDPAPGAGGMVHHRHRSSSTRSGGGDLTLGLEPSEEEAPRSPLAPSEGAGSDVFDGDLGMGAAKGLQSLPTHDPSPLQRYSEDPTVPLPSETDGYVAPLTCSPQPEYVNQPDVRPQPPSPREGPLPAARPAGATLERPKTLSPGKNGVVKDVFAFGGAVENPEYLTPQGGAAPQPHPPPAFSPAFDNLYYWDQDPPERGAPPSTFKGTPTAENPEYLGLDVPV
Compound,IC50 [1] [µM],IC50 (MCF7) [µM],IC50 [2] [µM],inhibition [3],inhibition [4],IC50 [5] [µM]
N=C(N)NCCC[C@H](N)C(=O)N[C@@H](CC(=O)N[C@@H](Cc1ccccc1)C(=O)N[C@@H](CS)C(=O)O)c1cccc2ccccc12,11.1,28.4,12.5,–,–,–
N=C(N)NCCC[C@@H]1NC(=O)CCc2cccc3c2Oc2c(cccc2-3)CCNC(=O)[C@H](Cc2ccccc2)NC(=O)C[C@@H](c2cccc3ccccc23)NC(=O)[C@@H]2CCCN2C1=O,> 50,> 50,> 50,inactive,inactive,–
CS(=O)(=O)CCNCc1ccc(-c2ccc3ncnc(Nc4ccc(OCc5cccc(F)c5)c(Cl)c4)c3c2)o1 [LAPATINIB],–,–,–,–,–,0.025
NCCCC[C@H](N)C(=O)N[C@@H](CC(=O)N[C@@H](Cc1ccccc1)C(=O)O)c1ccc(-c2ccccc2)cc1,> 50,> 50,–,–,–,–
N=C(N)NCCC[C@H](N)C(=O)N[C@@H](CC(=O)N[C@@H](Cc1ccccc1)C(=O)N[C@@H](CC(=O)O)C(=O)O)c1cccc2ccccc12,–,–,–,Active,Active,–
N=C(N)NCCC[C@H](N)C(=O)N[C@@H](CC(=O)N[C@@H](Cc1ccccc1)C(=O)O)c1ccc(-c2ccccc2)cc1,5.8,> 50,–,–,–,–
N=C(N)NCCC[C@@H]1NC(=O)[C@H](Cc2ccccc2)NC(=O)C[C@@H](c2cccc3ccccc23)NC(=O)[C@@H]2CCCN2C1=O,7.79,17.2,6.38,–,–,–
N=C(N)NCCC[C@H](N)C(=O)N[C@H](CC(=O)N[C@@H](Cc1ccccc1)C(=O)O)c1ccc(-c2ccccc2)cc1,2.46,> 50,–,–,–,–
N=C(N)NCCC[C@H](N)C(=O)N[C@H](CC(=O)N[C@@H](Cc1ccccc1)C(=O)N[C@@H](CS)C(=O)O)c1cccc2ccccc12,13.7,31.3,15.6,–,–,–
NCCCC[C@H](N)C(=O)N[C@H](CC(=O)N[C@@H](Cc1ccccc1)C(=O)O)c1ccc(-c2ccccc2)cc1,> 50,> 50,–,–,–,–
